Measurements taken from ChEMBL document CHEMBL1649441, “Potency and bactericidal activity of iclaprim against recent clinical gram-positive isolates” (2009).
Converted amounts (≈) assume the structure as drawn.

Key:
Enterococcus faecium [1] = assay: Antibacterial activity against Enterococcus faecium assessed as inhibition of bacterial growth at 0.03 ug/ml by CLSI broth microdilution method; assay type: functional
Method in brief: (§1)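 Clinical isolates from skin/soft tissue, bloodstream and respiratory specimens were tested by broth microdilution per CLSI M7-A7 and M100-S18, with quality controls. Values are the number of isolates inhibited at each concentration, or MIC / percent susceptible. Highest concentration tested was 8 µg/ml for iclaprim and trimethoprim-sulfamethoxazole, and 64 µg/ml for trimethoprim.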

[2] = tested on: Streptococcus sp. 'group A'; assay: Antibacterial activity against Beta-hemolytic Streptococcus group A assessed as inhibition of bacterial growth at 0.06 ug/ml by CLSI broth microdilution method; assay type: functional; method in brief: as §1
[3] = tested on: Streptococcus sp. 'group B'; assay: Antibacterial activity against Beta-hemolytic Streptococcus group B assessed as inhibition of bacterial growth at <= 0.008 ug/ml by CLSI broth microdilution method; assay type: functional; method in brief: as §1
Staphylococcus aureus [4] = assay: Antibacterial activity against Methicillin-resistant Staphylococcus aureus assessed as inhibition of bacterial growth at <= 0.008 ug/ml by CLSI broth microdilution method; assay type: functional
Method in brief: (§2)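 Recent clinical isolates from skin/soft tissue, bloodstream and respiratory specimens. Tested by broth microdilution per CLSI M7-A7 and M100-S18, with the appropriate quality controls. The thymidine content of the test medium was assessed to rule out artifactual inhibition.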

Enterococcus faecium [5] = assay: (§3) Antibacterial activity against Enterococcus faecium assessed as inhibition of bacterial growth at […] by CLSI broth microdilution method; assay type: functional
Enterococcus faecium [6] = assay: Antibacterial activity against Enterococcus faecium assessed as inhibition of bacterial growth at <= 0.008 ug/ml by CLSI broth microdilution method; assay type: functional
Staphylococcus aureus [7] = assay: Antibacterial activity against Methicillin-sensitive Staphylococcus aureus assessed as inhibition of bacterial growth at […] by CLSI broth microdilution method; assay type: functional; set-up: Activity: scale not given: the % may be the effect or the level left
[8] = tested on: Streptococcus sp. 'group B'; assay: Antibacterial activity against Beta-hemolytic Streptococcus group B by CLSI broth microdilution method; assay type: functional; method in brief: as §1
[9] = tested on: Streptococcus sp. 'group B'; assay: Antibacterial activity against Beta-hemolytic Streptococcus group B assessed as inhibition of bacterial growth at […] by CLSI broth microdilution method; assay type: functional
Staphylococcus aureus [10] = assay: Antibacterial activity against Methicillin-sensitive Staphylococcus aureus assessed as inhibition of bacterial growth at 0.03 ug/ml by CLSI broth microdilution method; assay type: functional; set-up: Activity: scale not given: the % may be the effect or the level left; method in brief: as §2
[11] = tested on: Streptococcus sp. 'group A'; assay: Antibacterial activity against Beta-hemolytic Streptococcus group A assessed as inhibition of bacterial growth at <= 0.008 ug/ml by CLSI broth microdilution method; assay type: functional; method in brief: as §1
Enterococcus faecalis [12] = assay: Antibacterial activity against Enterococcus faecalis assessed as inhibition of bacterial growth at <= 0.008 ug/ml by CLSI broth microdilution method; assay type: functional; method in brief: as §1
[13] = tested on: Streptococcus sp. 'group B'; assay: Antibacterial activity against Beta-hemolytic Streptococcus group B assessed as inhibition of bacterial growth at 0.015 ug/ml by CLSI broth microdilution method; assay type: functional; method in brief: as §1
Enterococcus faecium [14] = assay: Antibacterial activity against Enterococcus faecium assessed as inhibition of bacterial growth at 0.015 ug/ml by CLSI broth microdilution method; assay type: functional; method in brief: as §1
[15] = tested on: Streptococcus sp. 'group A'; assay: Antibacterial activity against Beta-hemolytic Streptococcus group A assessed as inhibition of bacterial growth at 4 ug/ml by CLSI broth microdilution method; assay type: functional; method in brief: as §1
Staphylococcus aureus [16] = assay: Antibacterial activity against Methicillin-resistant Staphylococcus aureus assessed as inhibition of bacterial growth at 0.5 ug/ml by CLSI broth microdilution method; assay type: functional; method in brief: as §2
Enterococcus faecalis [17] = assay: Antibacterial activity against Enterococcus faecalis assessed as inhibition of bacterial growth at 0.015 ug/ml by CLSI broth microdilution method; assay type: functional; method in brief: as §1
Enterococcus faecium [18] = assay: as §3; assay type: functional; remark: listed apart in the source
Staphylococcus aureus [19] = assay: Antibacterial activity against Methicillin-resistant Staphylococcus aureus assessed as inhibition of bacterial growth at 1 ug/ml by CLSI broth microdilution method; assay type: functional; method in brief: as §2
Enterococcus faecium [20] = assay: Antibacterial activity against Enterococcus faecium assessed as inhibition of bacterial growth at 4 ug/ml by CLSI broth microdilution method; assay type: functional
[21] = tested on: Streptococcus sp. 'group A'; assay: Antibacterial activity against Beta-hemolytic Streptococcus group A assessed as inhibition of bacterial growth at […] by CLSI broth microdilution method; assay type: functional; note: tested at 0.25 µg/mL
Staphylococcus aureus [22] = assay: Antibacterial activity against Methicillin-resistant Staphylococcus aureus assessed as inhibition of bacterial growth at 8 ug/ml by CLSI broth microdilution method; assay type: functional; method in brief: as §2
[23] = tested on: Streptococcus sp. 'group B'; assay: Antibacterial activity against Beta-hemolytic Streptococcus group B assessed as inhibition of bacterial growth at 8 ug/ml by CLSI broth microdilution method; assay type: functional; method in brief: as §1
[24] = tested on: Streptococcus sp. 'group A'; assay: Antibacterial activity against Beta-hemolytic Streptococcus group A by CLSI broth microdilution method; assay type: functional; method in brief: as §1
Staphylococcus aureus [25] = assay: Antibacterial activity against Methicillin-sensitive Staphylococcus aureus assessed as inhibition of bacterial growth at 4 ug/ml by CLSI broth microdilution method; assay type: functional
[26] = tested on: Streptococcus sp. 'group B'; assay: Antibacterial activity against Beta-hemolytic Streptococcus group B assessed as inhibition of bacterial growth at 0.03 ug/ml by CLSI broth microdilution method; assay type: functional; method in brief: as §1
Staphylococcus aureus [27] = assay: Antibacterial activity against Methicillin-resistant Staphylococcus aureus assessed as inhibition of bacterial growth at 0.015 ug/ml by CLSI broth microdilution method; assay type: functional; method in brief: as §2
Staphylococcus aureus [28] = assay: microbe, parasite or virus in culture; conditions: read-out: INH
[29] = tested on: Streptococcus sp. 'group A'; assay: microbe, parasite or virus in culture; conditions: read-out: INH
Enterococcus faecium [30] = assay: microbe, parasite or virus in culture; conditions: read-out: INH
Enterococcus faecalis [31] = assay: microbe, parasite or virus in culture; conditions: read-out: INH
Enterococcus faecalis [32] = assay: microbe, parasite or virus in culture; conditions: read-out: INH; remark: listed apart in the source
Staphylococcus aureus [33] = assay: Antibacterial activity against Methicillin-resistant Staphylococcus aureus assessed as susceptible isolates by CLSI broth microdilution method; assay type: functional
Staphylococcus aureus [34] = assay: microbe, parasite or virus in culture; conditions: read-out: INH; remark: listed apart in the source
Staphylococcus aureus [35] = assay: Antibacterial activity against Methicillin-resistant Staphylococcus aureus assessed as resistant isolates by CLSI broth microdilution method; assay type: functional
Staphylococcus aureus [36] = assay: Antibacterial activity against Methicillin-sensitive Staphylococcus aureus assessed as resistant isolates by CLSI broth microdilution method; assay type: functional
Staphylococcus aureus [37] = assay: microbe, parasite or virus in culture; conditions: read-out: INH; remark: listed apart in the source
Enterococcus faecalis [38] = assay: microbe, parasite or virus in culture; conditions: read-out: INH; remark: listed apart in the source
Staphylococcus aureus [39] = assay: microbe, parasite or virus in culture; conditions: read-out: INH; remark: listed apart in the source
Staphylococcus aureus [40] = assay: microbe, parasite or virus in culture; conditions: read-out: INH; remark: listed apart in the source
Staphylococcus aureus [41] = assay: Antibacterial activity against Methicillin-sensitive Staphylococcus aureus assessed as susceptible isolates by CLSI broth microdilution method; assay type: functional
[42] = tested on: Streptococcus sp. 'group A'; assay: microbe, parasite or virus in culture; conditions: read-out: INH; remark: listed apart in the source
[43] = tested on: Streptococcus sp. 'group B'; assay: microbe, parasite or virus in culture; conditions: read-out: INH

SMILES	inhibition at 0.03 µg/mL (Enterococcus faecium [1]) [%]	inhibition at 0.06 µg/mL [2] [%]	inhibition at […] (Enterococcus faecium [5]) [%]	MIC50 [8] [µg/mL]	MIC90 [8] [µg/mL]	inhibition at […] [9] [%]	inhibition at 4 µg/mL [15] [%]	inhibition at 0.5 µg/mL (Staphylococcus aureus [16]) [%]	inhibition at […] (Enterococcus faecium [18]) [%]	inhibition at 1 µg/mL (Staphylococcus aureus [19]) [%]	inhibition at 4 µg/mL (Enterococcus faecium [20]) [%]	inhibition at […] [21] [%]	inhibition at 8 µg/mL (Staphylococcus aureus [22]) [%]	inhibition at 8 µg/mL [23] [%]	MIC50 [24] [µg/mL]	MIC90 [24] [µg/mL]	inhibition at 4 µg/mL (Staphylococcus aureus [25]) [%]	inhibition at 0.03 µg/mL [26] [%]	further results
COc1cc(Cc2cnc(N)nc2N)c2c(c1OC)OC(C1CC1)C=C2 (stereo not given)	37.6	99.3	38	0.12 (≈ 0.339 µM)	0.25 (≈ 0.705 µM)	55.4	100	92.9	38.3	93.8	74.9	100	100	100	0.015 (≈ 0.0423 µM)	0.03 (≈ 0.0846 µM)	99.9	0.5	inhibition (INH) [3]: 0%; inhibition (INH) (Staphylococcus aureus [4]): 0.1%; inhibition (INH) (Enterococcus faecium [6]): 33.7%; inhibition at […] (Staphylococcus aureus [7]; Staphylococcus aureus): 95.6%; inhibition at 0.03 µg/mL (Staphylococcus aureus [10]; Staphylococcus aureus): 6.1%; inhibition (INH) [11]: 30.5%; inhibition (INH) (Enterococcus faecalis [12]): 25.5%; inhibition at 0.015 µg/mL [13]: 0.5%; inhibition at 0.015 µg/mL (Enterococcus faecium [14]): 36.3%; inhibition at 0.015 µg/mL (Enterococcus faecalis [17]): 57.7%; inhibition at 0.015 µg/mL (Staphylococcus aureus [27]): 0.4%
COc1cc(Cc2cnc(N)nc2N)cc(OC)c1OC [TRIMETHOPRIM]	13.9	8.6	36	1 (≈ 3.44 µM)	4 (≈ 13.8 µM)	0	100	47.7	37.3	88.5	38.9	84.6	92.9	100	0.25 (≈ 0.861 µM)	0.5 (≈ 1.72 µM)	98.5	0	inhibition at 64 µg/mL (Staphylococcus aureus [28]): 98.7%; inhibition at 64 µg/mL [29]: 100%; inhibition at 16 µg/mL (Enterococcus faecium [30]): 47.2%; Activity (Staphylococcus aureus [7]): 0.3%; Activity (Staphylococcus aureus [10]): 0%; inhibition at 64 µg/mL (Enterococcus faecalis [31]): 72.9%; inhibition at 32 µg/mL (Enterococcus faecalis [32]): 71%; Activity (Staphylococcus aureus [33]): 92.9%; inhibition at 32 µg/mL (Staphylococcus aureus [34]): 98.7%; Activity (Staphylococcus aureus [35]): 7.1%; Activity (Staphylococcus aureus [36]): 1.3%; inhibition at 32 µg/mL (Staphylococcus aureus [37]): 94.1%; inhibition at 16 µg/mL (Enterococcus faecalis [38]): 70.6%; inhibition at 16 µg/mL (Staphylococcus aureus [39]): 93.6%; inhibition at 16 µg/mL (Staphylococcus aureus [40]): 98.7%; Activity (Staphylococcus aureus [41]): 98.7%; inhibition at 32 µg/mL [42]: 100%; inhibition at 32 µg/mL [43]: 100%
